Results as given in ChEMBL document CHEMBL4819106, “Aminopyrazole based CDK9 PROTAC sensitizes pancreatic cancer cells to venetoclax” (Bioorg Med Chem Lett, 2021).
Calls of active or inactive are those of the source. No cut-off for these calls is given here.

Target: Protein cereblon/Cyclin-dependent kinase 9 (Homo sapiens, UniProt P50750+Q96SW2)
Assay: Protac activity at CDK9/CRBN in human HEK293 cells assessed as degradation of CDK9 at 0.01 to 10 uM incubated for 24 hrs by Western blot analysis
Type: cell-based
Conditions: dose 0.01-10 µM
Method in brief: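 HEK293 cells were treated with increasing concentrations (0.01–10 μM) for 24 hr. Lysates were analysed by western blot for CDK9 degradation.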

Protein cereblon/Cyclin-dependent kinase 9, sequence (P50750 whole entry, looked up): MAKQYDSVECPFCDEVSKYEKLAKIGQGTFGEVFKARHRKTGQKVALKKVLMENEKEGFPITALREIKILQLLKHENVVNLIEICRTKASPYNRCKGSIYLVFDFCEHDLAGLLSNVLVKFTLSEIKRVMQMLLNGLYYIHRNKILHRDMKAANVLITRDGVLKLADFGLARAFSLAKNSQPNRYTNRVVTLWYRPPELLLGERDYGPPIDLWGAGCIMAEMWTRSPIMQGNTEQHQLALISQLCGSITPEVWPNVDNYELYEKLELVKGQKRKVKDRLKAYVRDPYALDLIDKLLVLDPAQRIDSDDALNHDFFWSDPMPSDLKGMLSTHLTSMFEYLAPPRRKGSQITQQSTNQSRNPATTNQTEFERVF
Protein cereblon/Cyclin-dependent kinase 9, sequence (Q96SW2 whole entry, looked up): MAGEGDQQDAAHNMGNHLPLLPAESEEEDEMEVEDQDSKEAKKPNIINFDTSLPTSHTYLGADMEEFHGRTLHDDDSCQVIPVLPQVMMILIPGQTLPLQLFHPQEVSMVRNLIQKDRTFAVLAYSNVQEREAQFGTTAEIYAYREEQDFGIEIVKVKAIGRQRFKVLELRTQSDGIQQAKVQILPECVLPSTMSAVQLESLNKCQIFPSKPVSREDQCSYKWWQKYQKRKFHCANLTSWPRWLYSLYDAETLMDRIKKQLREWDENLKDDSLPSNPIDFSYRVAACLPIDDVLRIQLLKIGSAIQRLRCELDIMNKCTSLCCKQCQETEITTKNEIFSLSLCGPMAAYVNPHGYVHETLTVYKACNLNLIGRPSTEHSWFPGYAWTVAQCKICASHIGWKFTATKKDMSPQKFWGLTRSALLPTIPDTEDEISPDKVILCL

Row | Activity | Compound
1 | inactive | O=C(COc1ccc(CC(=O)Nc2cc(C3CCC3)[nH]n2)cc1)NCCOCCOCCNc1cccc2c1C(=O)N(C1CCC(=O)NC1=O)C2=O (stereo not drawn)
2 | inactive | O=C(CCCOc1ccc(CC(=O)Nc2cc(C3CCC3)[nH]n2)cc1)NCCOCCOCCNc1cccc2c1C(=O)N(C1CCC(=O)NC1=O)C2=O (stereo not drawn)
3 | inactive | O=C(COc1ccc(CC(=O)Nc2cc(C3CCC3)[nH]n2)cc1)NCCCCNc1cccc2c1C(=O)N(C1CCC(=O)NC1=O)C2=O (stereo not drawn)
